From ChEMBL document CHEMBL4196054, “Facile synthesis of 1,2-dione-containing abietane analogues for the generation of human carboxylesterase inhibitors” (Eur J Med Chem, 2018)
pKi: −log10 of the molar value.

What was measured:
[1] = target: T1, Liver carboxylesterase 1 (Homo sapiens, UniProt P23141); experiment: Inhibition of human liver carboxylesterase 1 using o-nitrophenyl acetate as substrate
T1 sequence (P23141 whole entry): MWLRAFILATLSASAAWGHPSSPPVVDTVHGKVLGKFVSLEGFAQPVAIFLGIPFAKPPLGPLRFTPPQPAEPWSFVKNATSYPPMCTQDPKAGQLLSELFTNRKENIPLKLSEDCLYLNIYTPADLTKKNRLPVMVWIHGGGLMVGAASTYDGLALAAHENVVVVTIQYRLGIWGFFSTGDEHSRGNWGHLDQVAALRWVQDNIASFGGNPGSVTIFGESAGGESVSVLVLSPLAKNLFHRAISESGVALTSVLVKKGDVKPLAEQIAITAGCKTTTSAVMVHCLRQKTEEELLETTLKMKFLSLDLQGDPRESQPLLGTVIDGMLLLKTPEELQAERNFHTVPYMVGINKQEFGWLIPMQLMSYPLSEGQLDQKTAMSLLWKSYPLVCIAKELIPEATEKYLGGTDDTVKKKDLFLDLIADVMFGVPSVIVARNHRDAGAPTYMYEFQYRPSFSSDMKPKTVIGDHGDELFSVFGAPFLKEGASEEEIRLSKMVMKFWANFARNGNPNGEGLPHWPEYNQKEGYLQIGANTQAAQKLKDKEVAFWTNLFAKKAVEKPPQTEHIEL
Summary of the method: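 Chromatographically pure human hCE1 in 50mM Hepes pH7.4 with 3mM o-nitrophenyl acetate. Inhibitor in DMSO, at least 8 concentrations, triplicates, compared against DMSO-only controls. Reaction started by enzyme addition. Data fitted to a multifactorial equation, the best inhibition model chosen by Akaike's information criterion, and Ki taken from the curve fits.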

[2] = Inhibition of human intestinal carboxylesterase using o-nitrophenyl acetate as substrate
Summary of the method: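 Purified human intestinal CE (hiCE), chromatographically pure. Read in 96-well format with 3mM o-nitrophenyl acetate in 50mM Hepes, pH7.4. Inhibitors were added in DMSO and the reaction was started by adding enzyme. At least 8 inhibitor concentrations were run in triplicate against DMSO-only controls. Data were fitted to a multifactorial equation, the best model was chosen by Akaike's information criteria, and Ki was taken from the curve fits.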

[3] = species on record: Homo sapiens; experiment: Selectivity index, ratio of Ki for human liver carboxylesterase 1 to Ki for human intestinal carboxylesterase
[4] = target: Acetylcholinesterase (Homo sapiens) (UniProt P22303); experiment: Inhibition of human AChE using acetylthiocholine as substrate at 5 uM by spectrophotometric analysis
Acetylcholinesterase (Homo sapiens), sequence (P22303 whole entry): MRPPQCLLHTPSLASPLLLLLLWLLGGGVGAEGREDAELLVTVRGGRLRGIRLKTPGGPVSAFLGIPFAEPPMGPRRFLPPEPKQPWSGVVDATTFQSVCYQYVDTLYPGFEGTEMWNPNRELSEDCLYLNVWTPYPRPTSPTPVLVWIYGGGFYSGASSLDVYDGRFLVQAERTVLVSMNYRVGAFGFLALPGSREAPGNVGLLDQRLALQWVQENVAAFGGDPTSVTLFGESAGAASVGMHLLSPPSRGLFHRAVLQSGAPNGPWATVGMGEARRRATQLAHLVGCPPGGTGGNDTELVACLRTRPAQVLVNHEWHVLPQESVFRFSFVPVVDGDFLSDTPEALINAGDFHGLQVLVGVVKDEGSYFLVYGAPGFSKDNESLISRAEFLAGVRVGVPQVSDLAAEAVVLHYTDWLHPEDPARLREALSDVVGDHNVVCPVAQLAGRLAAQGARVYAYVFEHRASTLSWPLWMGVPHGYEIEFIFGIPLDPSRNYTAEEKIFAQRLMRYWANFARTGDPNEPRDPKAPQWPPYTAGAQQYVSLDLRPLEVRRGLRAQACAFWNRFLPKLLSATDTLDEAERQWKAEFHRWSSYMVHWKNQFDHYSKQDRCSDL
Summary of the method: (§1)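 Run like the carboxylesterase assay in 50mM Hepes pH7.4 with DMSO-dissolved inhibitor, reaction started by enzyme addition. Substrate is acetylthiocholine (AChE) or butyrylthiocholine (BChE). Inhibitor tested at a single 5µM concentration.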

[5] = target: Cholinesterase (Homo sapiens) (UniProt P06276); experiment: Inhibition of human BChE using butyrylthiocholine as substrate at 5 uM by spectrophotometric analysis; summary of the method: as §1
Cholinesterase (Homo sapiens), sequence (P06276 whole entry): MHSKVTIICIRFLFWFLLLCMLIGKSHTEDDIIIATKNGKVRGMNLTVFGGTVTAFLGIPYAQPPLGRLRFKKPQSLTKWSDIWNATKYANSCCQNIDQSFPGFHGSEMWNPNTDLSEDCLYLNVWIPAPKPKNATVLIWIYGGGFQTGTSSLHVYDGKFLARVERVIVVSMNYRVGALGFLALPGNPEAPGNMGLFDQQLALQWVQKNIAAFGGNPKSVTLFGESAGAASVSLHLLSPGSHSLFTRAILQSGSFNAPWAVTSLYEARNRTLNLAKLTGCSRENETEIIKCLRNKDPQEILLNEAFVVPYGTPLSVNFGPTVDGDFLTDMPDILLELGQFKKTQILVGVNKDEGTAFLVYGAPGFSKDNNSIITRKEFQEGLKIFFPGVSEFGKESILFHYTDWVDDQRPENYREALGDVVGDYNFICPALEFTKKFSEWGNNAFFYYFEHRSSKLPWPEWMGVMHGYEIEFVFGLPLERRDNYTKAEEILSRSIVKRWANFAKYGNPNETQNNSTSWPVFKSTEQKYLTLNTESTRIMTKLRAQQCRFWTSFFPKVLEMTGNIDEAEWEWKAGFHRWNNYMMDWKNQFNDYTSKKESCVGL

[6] = species on record: Homo sapiens; experiment: Potency index, ratio of miltirone Ki to compound Ki for inhibition of human intestinal carboxylesterase
[7] = target: T2, liver carboxylesterase 1 (CES1) (Homo sapiens, UniProt P23141); experiment: Potency index, ratio of miltirone Ki to compound Ki for inhibition of human liver carboxylesterase 1; conditions: read-out: Ratio Ki
T2 sequence (P23141 whole entry): T1 sequence (P23141 whole entry)

Structure (SMILES) | pKi [1] | pKi [2] | Ratio Ki [3] | inhibition [4] [%] | inhibition [5] [%] | Ratio Ki [6] | selectivity ratio [7]
COC1=Cc2ccc3c(c2C(=O)C1=O)CC(C)(C)CC3 | 7.37 | 6.80 | 0.3 | 2 | 1 |  | 
O=C1C=C(F)c2ccc3c(c2C1=O)CCCC3 | 7.59 | 6.77 | 0.15 | 4 | 33 |  | 
O=C1C=Cc2ccc3ccccc3c2C1=O | 6.03 | ≤ 5.00 | < 0.06 | 16 | 13 |  | 
O=C1C=Cc2ccc3c(c2C1=O)CCCC3 | 6.88 | 5.66 | 0.06 | 0 | 54 |  | 
O=C1C(=O)c2c(ccc3ccccc23)C=C1F | 7.31 | 7.29 | 0.48 | 8 | 3 |  | 
CC1(C)CCc2ccc3c(c2C1)C(=O)C(=O)C(F)=C3F | 6.99 | 7.36 | 2.3 | 4 | 1 |  | 
CC(C)C1=Cc2ccc3c(c2C(=O)C1=O)CCCC3 | 5.98 | 6.95 |  | 16 | 1 |  | 
CC(C)C1=Cc2ccc3c(c2C(=O)C1=O)CC(C)(C)CC3 | 5.73 | 7.51 | 60 | 20 | 4 |  | 
CC(C)C1=Cc2ccc3c(c2C(=O)C1=O)CCCC3(C)C [MILTIRONE] |  |  |  | 22 | 6 |  | 
CC1=Cc2ccc3c(c2C(=O)C1=O)CCC(C)(C)C3 | 6.31 | 6.74 | 2.7 | 1 | 2 |  | 
CC1=Cc2ccc3c(c2C(=O)C1=O)CCCC3 | 5.91 | 6.37 | 2.9 | 5 | 4 |  | 
CC1=CC(=O)C(=O)c2c1ccc1c2CCCC1 | 7.60 | ≤ 5.00 |  | 13 | 30 |  | 
CC1(C)CCc2ccc3c(c2C1)C(=O)C(=O)C(F)=C3 | 7.38 | 7.84 | 2.9 | 3 | 23 | 3 | 
CC1=Cc2ccc3c(c2C(=O)C1=O)CCOC3 | ≤ 5.00 | ≤ 5.00 |  | 27 | 0 |  | 
O=C1C(=O)c2c(ccc3c2CCCC3)C=C1F | 7.91 | 6.95 | 0.11 | 16 | 62 |  | 210
CC1(C)CCc2ccc3c(c2C1)C(=O)C(=O)C=C3F | 7.84 | 6.41 | 0.04 | 10 | 15 |  | 175
CC1(C)CCc2ccc3c(c2C1)C(=O)C(=O)C=C3 | 7.50 | 6.47 | 0.09 | 2 | 13 |  | 
CC(C)C1=Cc2ccc3c(c2C(=O)C1=O)CCC(C)(C)C3 | 5.38 | 7.15 | 59.5 | 30 | 3 |  | 
CC1=Cc2ccc3c(c2C(=O)C1=O)CC(C)(C)CC3 | 5.62 | 7.06 | 27.6 | 0 | 1 |  | 
